Results as given in ChEMBL document CHEMBL1127019, “(S)-N-tert-butyl-3-(4-(2-methoxyphenyl)-piperazin-1-yl)-2-phenylpropanamide [(S)-WAY-100135]: a selective antagonist at presynaptic and postsynaptic 5-HT1A receptors” (J Med Chem, 1993).

Experiments:
[1] = target: D(1A) dopamine receptor (Rattus norvegicus) (UniProt P18901); experiment: In vitro binding affinity towards the dopamine receptor D1 at 10 e-6 M
How it was run: (§1)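 Radioligand binding in vitro. Values are mean percent inhibition at 10⁻⁶ M, from at least three experiments each run in triplicate.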

[2] = target: 5-hydroxytryptamine receptor 1B (Rattus norvegicus) (UniProt P28564); experiment: In vitro binding affinity towards the 5-hydroxytryptamine 1B receptor at 10 e-6 M; how it was run: as §1
[3] = target: Adrenergic receptor alpha-2 (Rattus norvegicus) (UniProt P22086+P19328+P22909); experiment: In vitro binding affinity towards the noradrenergic alpha-2 receptor at 10 e-6 M; type: protein assay; how it was run: as §1
[4] = target: Adrenergic receptor beta (Rattus norvegicus) (UniProt P18090+P10608+P26255); experiment: (§2) In vitro binding affinity towards the noradrenergic beta receptor at 10 e-6 M; type: protein assay
How it was run: (§3)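 Radioligand binding at the receptor site, run at 10⁻⁶ M. Reported as mean percent inhibition from at least three experiments, each performed in triplicate.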

[5] = target: T1, 5-hydroxytryptamine receptor 2C (Rattus norvegicus) (UniProt P08909); experiment: In vitro binding affinity towards the 5-hydroxytryptamine 1C receptor at 10 e-6 M; how it was run: as §1
T1 sequence (whole entry): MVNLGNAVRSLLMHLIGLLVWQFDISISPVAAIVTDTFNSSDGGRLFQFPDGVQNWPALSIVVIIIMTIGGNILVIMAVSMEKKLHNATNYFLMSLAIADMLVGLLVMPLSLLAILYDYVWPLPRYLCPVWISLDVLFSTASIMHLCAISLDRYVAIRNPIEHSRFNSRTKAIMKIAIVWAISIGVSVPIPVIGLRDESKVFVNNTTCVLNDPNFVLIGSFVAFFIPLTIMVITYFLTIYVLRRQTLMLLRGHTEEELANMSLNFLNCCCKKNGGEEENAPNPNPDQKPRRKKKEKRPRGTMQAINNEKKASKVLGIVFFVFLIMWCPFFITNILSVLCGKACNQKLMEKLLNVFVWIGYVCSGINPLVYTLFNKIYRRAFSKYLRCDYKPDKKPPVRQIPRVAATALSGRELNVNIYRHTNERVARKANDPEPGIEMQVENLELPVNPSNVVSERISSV

[6] = target: D(2) dopamine receptor (Rattus norvegicus) (UniProt P61169); experiment: In vitro binding affinity towards the dopamine receptor D2 at 10 e-6 M; how it was run: as §1
Adrenergic receptor beta = Adrenergic receptor beta (Rattus norvegicus, UniProt P18090+P10608+P26255); experiment: as §2; type: protein assay; how it was run: as §3
Rattus norvegicus [7] = experiment: Decrease in hippocampal level of 5-HT at preinjection of 1 mg/kg, sc; type: functional, Hippocampus; details: route subcutaneous
[8] = target: T2, Adrenergic receptor alpha-1 (Rattus norvegicus, UniProt P15823+P23944+P43140); experiment: In vitro binding affinity towards the alpha-1 receptor at 10 e-6 M; type: protein assay; how it was run: as §1
T2 sequence (P15823 whole entry): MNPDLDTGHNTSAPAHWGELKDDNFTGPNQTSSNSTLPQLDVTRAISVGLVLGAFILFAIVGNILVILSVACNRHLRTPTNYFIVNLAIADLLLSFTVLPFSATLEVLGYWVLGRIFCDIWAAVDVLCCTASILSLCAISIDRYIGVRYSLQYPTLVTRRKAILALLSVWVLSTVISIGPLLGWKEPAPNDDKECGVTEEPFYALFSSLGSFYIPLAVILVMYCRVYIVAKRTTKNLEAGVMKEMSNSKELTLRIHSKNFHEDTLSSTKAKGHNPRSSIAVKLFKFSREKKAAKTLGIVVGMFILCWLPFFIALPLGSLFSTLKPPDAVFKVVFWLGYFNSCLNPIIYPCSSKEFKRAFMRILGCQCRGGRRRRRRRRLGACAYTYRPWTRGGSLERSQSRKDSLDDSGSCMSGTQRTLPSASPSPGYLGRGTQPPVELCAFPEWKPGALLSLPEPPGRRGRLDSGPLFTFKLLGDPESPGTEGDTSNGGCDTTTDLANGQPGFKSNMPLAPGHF
T2 sequence (P23944 whole entry): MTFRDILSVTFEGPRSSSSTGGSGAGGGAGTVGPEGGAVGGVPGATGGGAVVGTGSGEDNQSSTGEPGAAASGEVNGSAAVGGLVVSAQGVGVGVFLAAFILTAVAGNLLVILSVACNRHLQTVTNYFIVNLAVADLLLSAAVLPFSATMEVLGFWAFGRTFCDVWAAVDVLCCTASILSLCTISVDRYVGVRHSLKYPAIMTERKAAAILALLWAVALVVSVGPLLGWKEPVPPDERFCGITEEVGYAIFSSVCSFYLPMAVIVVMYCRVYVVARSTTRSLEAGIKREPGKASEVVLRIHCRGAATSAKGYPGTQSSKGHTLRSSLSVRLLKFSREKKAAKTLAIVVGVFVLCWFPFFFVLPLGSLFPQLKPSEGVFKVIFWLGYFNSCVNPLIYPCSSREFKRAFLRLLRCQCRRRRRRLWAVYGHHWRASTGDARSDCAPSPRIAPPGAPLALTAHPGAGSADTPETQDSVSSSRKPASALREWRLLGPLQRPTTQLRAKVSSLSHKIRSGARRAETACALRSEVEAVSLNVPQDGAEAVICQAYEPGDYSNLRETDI
T2 sequence (P43140 whole entry): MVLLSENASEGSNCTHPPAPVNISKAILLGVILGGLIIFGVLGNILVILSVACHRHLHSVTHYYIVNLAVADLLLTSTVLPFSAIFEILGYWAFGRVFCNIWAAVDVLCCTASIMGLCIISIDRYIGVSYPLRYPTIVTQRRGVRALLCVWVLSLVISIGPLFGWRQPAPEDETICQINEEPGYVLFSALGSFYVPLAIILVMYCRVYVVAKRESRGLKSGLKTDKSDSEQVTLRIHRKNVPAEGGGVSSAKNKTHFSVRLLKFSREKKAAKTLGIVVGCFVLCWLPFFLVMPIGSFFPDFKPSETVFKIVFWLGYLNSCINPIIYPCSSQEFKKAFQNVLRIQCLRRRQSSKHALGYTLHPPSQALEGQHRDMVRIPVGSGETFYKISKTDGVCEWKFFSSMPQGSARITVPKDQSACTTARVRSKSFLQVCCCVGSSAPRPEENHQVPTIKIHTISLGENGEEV

[9] = target: Serotonin 2 (5-HT2) receptor (Rattus norvegicus, UniProt P30994+P08909+P14842); experiment: (§4) In vitro binding affinity towards the 5-hydroxytryptamine 2 receptor at 10 e-6 M; type: protein assay; how it was run: as §1
[10] = target: T3, 5-hydroxytryptamine receptor 1A (Rattus norvegicus, UniProt P19327); experiment: In vitro binding affinity towards the 5-hydroxytryptamine 1A receptor was evaluated
T3 sequence (P19327 whole entry): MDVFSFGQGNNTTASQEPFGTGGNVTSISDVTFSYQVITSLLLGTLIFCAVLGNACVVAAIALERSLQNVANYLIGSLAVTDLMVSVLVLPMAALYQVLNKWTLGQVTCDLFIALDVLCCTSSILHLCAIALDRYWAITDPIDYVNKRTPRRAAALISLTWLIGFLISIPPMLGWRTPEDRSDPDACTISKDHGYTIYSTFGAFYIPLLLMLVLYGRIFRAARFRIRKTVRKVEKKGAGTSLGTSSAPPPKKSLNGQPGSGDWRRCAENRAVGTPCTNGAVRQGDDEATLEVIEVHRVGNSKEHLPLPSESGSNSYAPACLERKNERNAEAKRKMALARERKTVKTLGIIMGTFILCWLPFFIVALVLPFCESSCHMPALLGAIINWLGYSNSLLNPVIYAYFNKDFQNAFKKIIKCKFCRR
How it was run: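 Receptor binding at the 5-HT1A site, reported as IC50. Each value is the mean IC50 ± standard error of at least three experiments, each run in triplicate.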

Rattus norvegicus [11] = experiment: Decrease in hippocampal level of 5-HT at preinjection of 5 mg/kg, sc; type: functional, Hippocampus; details: route subcutaneous
How it was run: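 Microdialysis in conscious, freely moving rats. Test agent given sc, and extracellular 5-HT measured in hippocampus for up to 2.5 h after dosing. Values expressed as % of preinjection control levels.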

Rattus norvegicus [12] = experiment: Minimum effective dose administered subcutaneously to block the effect of 8-hydroxy-DPAT; type: functional
How it was run: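 Rats pretreated sc with vehicle or test agent, then given 8-OH-DPAT iv 30 min later to induce the behavioral syndrome. Groups of at least 10 rats were used, and the 8-OH-DPAT ED50 was determined by the sequential up/down method.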

[13] = target: T2, Adrenergic receptor alpha-1; experiment: In vitro binding affinity towards the anor-adrenergic alpha-1 receptor at 10 e-6 M; type: protein assay; how it was run: as §1
[14] = target: Serotonin 2 (5-HT2) receptor (Rattus norvegicus) (UniProt P30994+P08909+P14842); experiment: as §4; type: protein assay; how it was run: as §1
[15] = target: T2, Adrenergic receptor alpha-1; experiment: In vitro binding affinity towards the noradrenergic alpha-1 receptor at 10 e-6 M; type: protein assay; how it was run: as §1
Rattus norvegicus [16] = experiment: Decrease in hippocampal level of 5-HTat preinjection of 0.1 mg/kg, sc; type: functional, Hippocampus; details: route subcutaneous

D(1A) dopamine receptor (Rattus norvegicus), sequence (P18901 whole entry): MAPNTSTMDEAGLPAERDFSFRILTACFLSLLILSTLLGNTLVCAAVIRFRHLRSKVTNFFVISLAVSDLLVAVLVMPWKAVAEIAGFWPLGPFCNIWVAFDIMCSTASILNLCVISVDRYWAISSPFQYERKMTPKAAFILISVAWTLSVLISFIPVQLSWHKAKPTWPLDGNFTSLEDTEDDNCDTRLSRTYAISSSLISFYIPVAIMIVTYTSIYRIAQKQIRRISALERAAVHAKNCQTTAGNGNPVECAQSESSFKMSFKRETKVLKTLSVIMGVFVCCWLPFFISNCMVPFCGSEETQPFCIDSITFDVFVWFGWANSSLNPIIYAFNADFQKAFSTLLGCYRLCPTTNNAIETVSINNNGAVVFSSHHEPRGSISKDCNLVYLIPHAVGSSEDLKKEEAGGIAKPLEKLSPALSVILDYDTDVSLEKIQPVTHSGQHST
5-hydroxytryptamine receptor 1B (Rattus norvegicus), sequence (P28564 whole entry): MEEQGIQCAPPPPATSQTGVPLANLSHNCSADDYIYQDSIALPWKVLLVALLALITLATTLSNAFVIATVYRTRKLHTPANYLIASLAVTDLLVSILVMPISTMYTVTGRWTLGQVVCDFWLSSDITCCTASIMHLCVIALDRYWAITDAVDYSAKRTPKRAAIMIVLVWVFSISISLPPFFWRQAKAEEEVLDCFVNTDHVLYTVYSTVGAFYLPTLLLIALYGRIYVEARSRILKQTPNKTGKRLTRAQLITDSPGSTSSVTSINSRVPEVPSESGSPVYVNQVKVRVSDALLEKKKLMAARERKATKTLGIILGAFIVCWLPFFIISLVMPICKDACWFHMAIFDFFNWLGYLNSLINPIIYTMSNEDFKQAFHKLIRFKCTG
D(2) dopamine receptor (Rattus norvegicus), sequence (P61169 whole entry): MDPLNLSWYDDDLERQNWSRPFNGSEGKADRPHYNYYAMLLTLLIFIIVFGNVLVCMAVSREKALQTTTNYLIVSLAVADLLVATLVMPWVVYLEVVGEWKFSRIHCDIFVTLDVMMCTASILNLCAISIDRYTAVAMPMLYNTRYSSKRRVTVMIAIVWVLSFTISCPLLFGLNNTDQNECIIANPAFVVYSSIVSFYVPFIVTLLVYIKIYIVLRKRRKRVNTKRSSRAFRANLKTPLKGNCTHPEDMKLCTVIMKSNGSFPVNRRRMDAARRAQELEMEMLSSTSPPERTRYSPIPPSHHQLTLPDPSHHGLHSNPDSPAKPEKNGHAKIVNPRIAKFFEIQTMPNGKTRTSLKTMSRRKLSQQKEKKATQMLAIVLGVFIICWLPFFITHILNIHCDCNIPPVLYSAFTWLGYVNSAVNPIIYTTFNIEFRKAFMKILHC
Serotonin 2 (5-HT2) receptor (Rattus norvegicus), sequence (P14842 whole entry, looked up, one chain of several): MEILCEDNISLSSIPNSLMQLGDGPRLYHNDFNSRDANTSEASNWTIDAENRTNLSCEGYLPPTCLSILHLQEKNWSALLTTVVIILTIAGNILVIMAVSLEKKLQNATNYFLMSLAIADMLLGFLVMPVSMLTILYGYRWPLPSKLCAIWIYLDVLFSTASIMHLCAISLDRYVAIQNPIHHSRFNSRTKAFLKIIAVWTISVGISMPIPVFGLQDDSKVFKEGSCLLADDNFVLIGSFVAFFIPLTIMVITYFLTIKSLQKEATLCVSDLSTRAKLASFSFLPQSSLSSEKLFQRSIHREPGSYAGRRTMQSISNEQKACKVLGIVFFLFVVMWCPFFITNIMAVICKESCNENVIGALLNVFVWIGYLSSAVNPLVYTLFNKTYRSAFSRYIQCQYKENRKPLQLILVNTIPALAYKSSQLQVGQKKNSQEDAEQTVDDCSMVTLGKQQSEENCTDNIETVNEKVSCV
Serotonin 2 (5-HT2) receptor (Rattus norvegicus), sequence (P30994 whole entry, looked up, one chain of several): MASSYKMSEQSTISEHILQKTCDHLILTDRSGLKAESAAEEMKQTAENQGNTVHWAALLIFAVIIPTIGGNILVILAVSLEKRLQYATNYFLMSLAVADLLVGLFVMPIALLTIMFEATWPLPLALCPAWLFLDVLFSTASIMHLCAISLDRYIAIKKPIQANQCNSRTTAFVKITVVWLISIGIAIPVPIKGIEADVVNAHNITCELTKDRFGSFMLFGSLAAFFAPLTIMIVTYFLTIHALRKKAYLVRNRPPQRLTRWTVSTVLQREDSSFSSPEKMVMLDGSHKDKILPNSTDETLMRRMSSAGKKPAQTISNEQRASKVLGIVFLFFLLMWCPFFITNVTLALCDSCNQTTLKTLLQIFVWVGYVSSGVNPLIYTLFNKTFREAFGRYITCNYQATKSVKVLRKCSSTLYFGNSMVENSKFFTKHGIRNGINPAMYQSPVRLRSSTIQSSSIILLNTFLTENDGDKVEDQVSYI

inhibition [1]	inhibition [2]	inhibition [3]	inhibition [4]	inhibition [5]	inhibition [6]	IC50 [10]	Structure (SMILES)	further results
22%	22%	11%	12%	50%	20%		COc1ccccc1N1CCN(C[C@@H](C(=O)NC(C)(C)C)c2ccccc2)CC1 [listing 1 of 2 here]	
							O=C1CC2(CCCC2)CC(=O)N1CCCCN1CCN(c2ncccn2)CC1 [BUSPIRONE]	IC50 (Adrenergic receptor beta): > 1 µM; Decrease (Rattus norvegicus [7]): 39.9%
						0.0155 µM	COc1ccccc1N1CCN(C[C@@H](C(=O)NC(C)(C)C)c2ccccc2)CC1 [listing 2 of 2 here]	IC50 [8]: 1.878 µM; IC50 [9]: 1.393 µM
							COc1ccccc1N1CCN(CCN2C(=O)CC3(CCCC3)CC2=O)CC1.Cl.Cl	Decrease (Rattus norvegicus [11]): 37.6%
							COc1ccccc1N1CCN(C[C@@H](C(=O)NC(C)(C)C)c2ccccc2)CC1 (stereo in doubt; (R)-5)	MED (Rattus norvegicus [12]): 10 mg/kg
20%	27%	10%	20%	37%	14%	0.0339 µM	COc1ccccc1N1CCN(CC(C(=O)NC(C)(C)C)c2ccccc2)CC1 (centres undefined)	minimal effective dose (Rattus norvegicus [12]; Rattus norvegicus, sc, read-out: MED): 3 mg/kg; IC50 [13]: 1.491 µM; inhibition [14]: 37%
							COc1ccccc1N1CCN(C[C@@H](C(=O)NC(C)(C)C)c2ccccc2)CC1 (stereo in doubt; (S)-5)	MED (Rattus norvegicus [12]): 1 mg/kg
2%	21%	7%	7%	14%	4%	0.437 µM	COc1ccccc1N1CCN(C[C@H](C(=O)NC(C)(C)C)c2ccccc2)CC1	IC50 [15]: 2.781 µM; inhibition [14]: 13%
							CCCN(CCC)C1CCc2cccc(O)c2C1 (centres undefined) [8-OH-DPAT]	Decrease (Rattus norvegicus [16]): 19.2%
